Legend:
Streptococcus mutans = test: Growth inhibition of Streptococcus mutans UA159 after 16 hrs; assay type: organism-based; settings: Streptococcus mutans, UA159, 16 h; read-out: IC50
How it was run: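 S. mutans UA159 co-incubated with compound at various concentrations; growth measured at OD470.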

[1] = biological target: T1, Glucosyltransferase-S (Streptococcus mutans serotype c (strain ATCC 700610 / UA159)) (UniProt P49331); test: Inhibition of Wild-type Streptococcus mutans UA159 glucosyltransferase D by zymography
T1 sequence (whole entry): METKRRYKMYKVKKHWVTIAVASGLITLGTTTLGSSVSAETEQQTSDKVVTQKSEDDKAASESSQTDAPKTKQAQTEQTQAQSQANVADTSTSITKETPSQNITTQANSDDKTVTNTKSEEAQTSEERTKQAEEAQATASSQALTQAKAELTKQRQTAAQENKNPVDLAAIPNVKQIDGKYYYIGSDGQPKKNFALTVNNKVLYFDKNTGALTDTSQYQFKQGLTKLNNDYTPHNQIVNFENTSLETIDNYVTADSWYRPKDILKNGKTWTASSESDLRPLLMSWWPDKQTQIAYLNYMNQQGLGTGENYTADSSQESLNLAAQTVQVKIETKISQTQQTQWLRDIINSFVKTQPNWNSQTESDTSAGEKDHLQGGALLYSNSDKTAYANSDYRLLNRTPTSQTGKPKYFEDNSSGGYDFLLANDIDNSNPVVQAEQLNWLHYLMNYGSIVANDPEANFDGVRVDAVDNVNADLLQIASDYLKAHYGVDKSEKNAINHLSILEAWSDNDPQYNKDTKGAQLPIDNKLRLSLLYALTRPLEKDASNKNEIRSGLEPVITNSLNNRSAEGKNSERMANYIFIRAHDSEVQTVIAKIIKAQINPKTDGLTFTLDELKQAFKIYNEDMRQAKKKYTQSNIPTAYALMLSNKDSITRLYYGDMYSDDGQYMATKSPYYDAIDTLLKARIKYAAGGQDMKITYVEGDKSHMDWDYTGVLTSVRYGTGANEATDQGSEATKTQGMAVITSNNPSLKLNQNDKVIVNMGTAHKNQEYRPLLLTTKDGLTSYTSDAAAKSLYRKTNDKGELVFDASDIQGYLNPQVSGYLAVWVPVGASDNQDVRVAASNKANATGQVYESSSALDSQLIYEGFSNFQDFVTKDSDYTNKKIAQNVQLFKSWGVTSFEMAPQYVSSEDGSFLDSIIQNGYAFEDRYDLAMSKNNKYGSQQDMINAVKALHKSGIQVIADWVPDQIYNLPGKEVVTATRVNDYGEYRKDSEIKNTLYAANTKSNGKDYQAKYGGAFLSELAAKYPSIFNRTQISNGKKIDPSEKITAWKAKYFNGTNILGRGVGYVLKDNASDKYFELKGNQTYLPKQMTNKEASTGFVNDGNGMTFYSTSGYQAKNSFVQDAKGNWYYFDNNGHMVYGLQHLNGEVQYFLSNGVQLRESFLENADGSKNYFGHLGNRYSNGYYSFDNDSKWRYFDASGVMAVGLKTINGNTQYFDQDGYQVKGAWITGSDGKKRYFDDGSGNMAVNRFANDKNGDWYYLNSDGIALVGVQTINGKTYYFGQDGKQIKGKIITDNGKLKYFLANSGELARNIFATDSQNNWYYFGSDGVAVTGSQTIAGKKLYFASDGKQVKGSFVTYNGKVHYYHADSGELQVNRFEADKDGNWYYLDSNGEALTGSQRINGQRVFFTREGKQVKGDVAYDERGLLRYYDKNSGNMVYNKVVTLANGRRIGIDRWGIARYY
How it was run: (§1)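 S. mutans UA159 wild type co-incubated with compound at different concentrations; Gtfs concentrated from supernatants, separated by SDS-PAGE and assayed by zymography, glucan band intensity reflecting enzyme activity.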

[2] = biological target: T2, Glucosyltransferase-I (Streptococcus mutans serotype c (strain ATCC 700610 / UA159)) (UniProt P08987); test: Inhibition of Wild-type Streptococcus mutans UA159 glucosyltransferase B by zymography; how it was run: as §1
T2 sequence (whole entry): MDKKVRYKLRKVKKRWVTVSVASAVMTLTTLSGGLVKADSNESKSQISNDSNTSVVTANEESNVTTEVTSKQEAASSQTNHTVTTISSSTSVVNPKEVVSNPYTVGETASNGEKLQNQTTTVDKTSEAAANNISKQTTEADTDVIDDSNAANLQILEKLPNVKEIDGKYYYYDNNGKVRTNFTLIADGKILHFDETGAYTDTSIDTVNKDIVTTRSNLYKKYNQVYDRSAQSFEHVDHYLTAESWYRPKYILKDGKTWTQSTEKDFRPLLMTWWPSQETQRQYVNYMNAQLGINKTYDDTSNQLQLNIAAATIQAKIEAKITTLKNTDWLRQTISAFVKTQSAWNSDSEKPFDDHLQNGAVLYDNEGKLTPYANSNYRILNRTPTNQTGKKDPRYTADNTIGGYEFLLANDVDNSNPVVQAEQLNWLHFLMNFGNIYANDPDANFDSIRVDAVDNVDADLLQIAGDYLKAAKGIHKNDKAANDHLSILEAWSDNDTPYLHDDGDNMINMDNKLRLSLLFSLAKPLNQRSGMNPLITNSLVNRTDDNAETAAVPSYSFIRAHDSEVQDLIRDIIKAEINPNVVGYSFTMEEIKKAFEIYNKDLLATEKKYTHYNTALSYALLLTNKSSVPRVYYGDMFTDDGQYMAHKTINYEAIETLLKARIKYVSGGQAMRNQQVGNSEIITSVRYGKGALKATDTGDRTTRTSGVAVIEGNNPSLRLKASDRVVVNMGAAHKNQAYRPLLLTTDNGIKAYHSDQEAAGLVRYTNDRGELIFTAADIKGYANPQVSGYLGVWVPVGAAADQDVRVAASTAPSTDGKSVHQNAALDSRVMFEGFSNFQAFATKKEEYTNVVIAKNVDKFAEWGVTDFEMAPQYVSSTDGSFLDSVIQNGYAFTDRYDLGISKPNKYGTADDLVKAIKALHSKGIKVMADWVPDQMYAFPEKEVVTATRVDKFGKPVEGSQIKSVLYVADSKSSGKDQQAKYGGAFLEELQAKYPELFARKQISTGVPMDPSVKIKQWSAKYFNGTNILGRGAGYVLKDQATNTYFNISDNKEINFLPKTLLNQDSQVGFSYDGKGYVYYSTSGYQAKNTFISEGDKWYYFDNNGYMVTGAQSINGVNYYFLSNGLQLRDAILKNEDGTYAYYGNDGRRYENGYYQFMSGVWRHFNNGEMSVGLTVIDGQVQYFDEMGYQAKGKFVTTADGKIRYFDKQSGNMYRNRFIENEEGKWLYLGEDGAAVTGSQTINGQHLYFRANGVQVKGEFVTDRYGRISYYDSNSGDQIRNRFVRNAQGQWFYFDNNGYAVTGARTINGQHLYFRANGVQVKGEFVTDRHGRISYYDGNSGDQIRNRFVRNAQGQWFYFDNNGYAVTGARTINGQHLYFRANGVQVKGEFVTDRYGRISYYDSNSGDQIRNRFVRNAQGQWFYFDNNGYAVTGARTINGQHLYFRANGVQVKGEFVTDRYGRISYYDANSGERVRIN

Row | inhibition [1] | inhibition [2] | Structure (SMILES) | IC50 (Streptococcus mutans) [µM]
1 |  |  | O=C(/C=C/c1ccc(O)cc1O)c1ccc(O)cc1 | 1060
2 | Dose-dependent effect | Dose-dependent effect | O=C(/C=C\c1ccc(O)cc1O)c1cccc(O)c1 | 
